pEC50: −log10 of the molar value. Active and inactive are the calls of the source. No cut-off for these calls is given here.
Assays:
[1] = biological target: T1, Tyrosine-protein phosphatase non-receptor type 1 (Homo sapiens) (UniProt P18031); test: Inhibition of PTP1B (unknown origin)
T1 sequence (whole entry): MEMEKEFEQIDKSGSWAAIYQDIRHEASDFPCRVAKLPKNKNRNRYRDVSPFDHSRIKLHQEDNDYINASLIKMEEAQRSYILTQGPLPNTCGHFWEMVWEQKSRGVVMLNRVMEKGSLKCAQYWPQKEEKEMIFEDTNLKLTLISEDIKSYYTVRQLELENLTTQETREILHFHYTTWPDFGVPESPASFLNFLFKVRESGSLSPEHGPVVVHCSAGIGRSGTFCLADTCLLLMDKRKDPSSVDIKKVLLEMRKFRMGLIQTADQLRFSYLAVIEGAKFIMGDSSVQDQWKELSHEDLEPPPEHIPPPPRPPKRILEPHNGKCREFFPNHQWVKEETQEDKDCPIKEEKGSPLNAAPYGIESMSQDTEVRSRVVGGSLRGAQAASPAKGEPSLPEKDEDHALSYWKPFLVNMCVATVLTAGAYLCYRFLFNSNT

[2] = biological target: Nuclear factor NF-kappa-B complex (Homo sapiens) (UniProt Q00653+P19838+Q04206); test: Inhibition of TNFalpha-stimulated NF-kappaB signaling (unknown origin) expressed in HEK293 cells by luciferase reporter gene assay; assay type: cell-based
Sequence of Nuclear factor NF-kappa-B complex (Homo sapiens) (P19838 whole entry, looked up): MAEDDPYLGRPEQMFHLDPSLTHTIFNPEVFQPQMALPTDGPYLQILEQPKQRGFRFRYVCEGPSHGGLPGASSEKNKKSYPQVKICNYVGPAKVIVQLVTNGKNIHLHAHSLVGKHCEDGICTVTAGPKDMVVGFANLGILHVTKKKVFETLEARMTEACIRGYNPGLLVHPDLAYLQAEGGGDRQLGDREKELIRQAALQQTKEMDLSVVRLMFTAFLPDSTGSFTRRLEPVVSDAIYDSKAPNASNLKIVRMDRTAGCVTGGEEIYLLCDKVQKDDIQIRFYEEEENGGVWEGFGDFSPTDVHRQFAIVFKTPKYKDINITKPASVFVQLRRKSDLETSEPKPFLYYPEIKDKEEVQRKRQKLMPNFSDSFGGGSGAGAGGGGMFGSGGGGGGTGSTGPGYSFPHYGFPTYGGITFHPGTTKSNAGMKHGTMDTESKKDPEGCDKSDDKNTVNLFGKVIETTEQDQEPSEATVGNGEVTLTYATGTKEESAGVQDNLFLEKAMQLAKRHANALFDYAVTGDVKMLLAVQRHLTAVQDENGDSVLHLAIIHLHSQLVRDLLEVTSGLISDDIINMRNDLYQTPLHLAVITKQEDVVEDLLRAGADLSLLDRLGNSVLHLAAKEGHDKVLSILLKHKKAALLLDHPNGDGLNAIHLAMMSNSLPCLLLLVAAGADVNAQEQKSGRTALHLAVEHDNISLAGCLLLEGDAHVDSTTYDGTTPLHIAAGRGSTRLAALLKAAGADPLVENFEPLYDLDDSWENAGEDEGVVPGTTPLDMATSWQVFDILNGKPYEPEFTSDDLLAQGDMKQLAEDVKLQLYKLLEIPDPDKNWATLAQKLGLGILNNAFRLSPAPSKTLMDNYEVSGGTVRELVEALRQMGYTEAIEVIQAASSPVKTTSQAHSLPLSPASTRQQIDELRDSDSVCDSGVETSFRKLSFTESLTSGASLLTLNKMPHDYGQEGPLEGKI
Sequence of Nuclear factor NF-kappa-B complex (Homo sapiens) (Q00653 whole entry, looked up): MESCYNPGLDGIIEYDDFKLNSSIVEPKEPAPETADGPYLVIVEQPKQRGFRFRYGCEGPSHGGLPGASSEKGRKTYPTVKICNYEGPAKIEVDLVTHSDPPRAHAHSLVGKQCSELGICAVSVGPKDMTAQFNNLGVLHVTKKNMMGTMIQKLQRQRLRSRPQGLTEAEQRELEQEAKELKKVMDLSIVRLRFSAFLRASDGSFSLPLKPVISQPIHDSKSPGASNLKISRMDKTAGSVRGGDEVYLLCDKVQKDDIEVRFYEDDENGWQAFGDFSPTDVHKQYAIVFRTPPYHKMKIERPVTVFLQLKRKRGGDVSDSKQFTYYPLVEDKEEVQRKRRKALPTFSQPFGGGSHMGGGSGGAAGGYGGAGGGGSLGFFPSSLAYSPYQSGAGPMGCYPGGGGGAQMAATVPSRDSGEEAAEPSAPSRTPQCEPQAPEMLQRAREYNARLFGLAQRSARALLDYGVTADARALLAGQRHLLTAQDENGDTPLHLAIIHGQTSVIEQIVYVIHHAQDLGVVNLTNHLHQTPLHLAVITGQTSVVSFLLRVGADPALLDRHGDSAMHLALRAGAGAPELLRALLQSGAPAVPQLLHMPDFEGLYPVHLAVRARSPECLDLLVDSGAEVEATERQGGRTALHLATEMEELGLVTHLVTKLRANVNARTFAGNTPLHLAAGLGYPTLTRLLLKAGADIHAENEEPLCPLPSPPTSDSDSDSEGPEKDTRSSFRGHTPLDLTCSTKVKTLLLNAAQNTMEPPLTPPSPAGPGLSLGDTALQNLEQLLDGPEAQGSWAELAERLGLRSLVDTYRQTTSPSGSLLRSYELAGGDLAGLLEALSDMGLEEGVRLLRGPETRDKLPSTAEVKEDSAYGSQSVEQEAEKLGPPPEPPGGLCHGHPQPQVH
Sequence of Nuclear factor NF-kappa-B complex (Homo sapiens) (Q04206 whole entry, looked up): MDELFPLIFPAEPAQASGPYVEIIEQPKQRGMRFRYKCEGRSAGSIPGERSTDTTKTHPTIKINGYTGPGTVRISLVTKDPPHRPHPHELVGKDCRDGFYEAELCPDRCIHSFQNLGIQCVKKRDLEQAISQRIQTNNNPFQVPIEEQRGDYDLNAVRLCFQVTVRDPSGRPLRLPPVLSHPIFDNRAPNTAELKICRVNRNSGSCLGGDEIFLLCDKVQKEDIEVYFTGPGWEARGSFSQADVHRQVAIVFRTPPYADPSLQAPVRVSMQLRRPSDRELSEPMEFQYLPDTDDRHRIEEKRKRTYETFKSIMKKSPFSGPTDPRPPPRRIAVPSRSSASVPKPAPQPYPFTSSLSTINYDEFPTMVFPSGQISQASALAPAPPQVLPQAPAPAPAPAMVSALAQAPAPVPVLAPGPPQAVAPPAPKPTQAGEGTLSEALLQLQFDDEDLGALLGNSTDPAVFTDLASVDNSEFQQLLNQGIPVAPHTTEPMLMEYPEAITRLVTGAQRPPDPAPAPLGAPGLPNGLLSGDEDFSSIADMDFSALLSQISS

[3] = Inhibition of XBP1 mRNA splicing (unknown origin) expressed in mouse B16-F10-XBP1-DBD-luc cells incubated for 8 hrs by luciferase reporter gene assay; assay type: cell-based
[4] = system: Human immunodeficiency virus 1; test: Antiviral activity against HIV-1 NL 4-3 infected in MT4 cells assessed as inhibition of virus-induced cytopathic effect; assay type: functional, organism-based; settings: Human immunodeficiency virus 1, NL 4-3, MT4
Summary of the method: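 HIV-1 NL4-3-infected MT-4 cultures; run per a prior method with minor changes. The read-out is protection of cells from virus-induced cytopathic effect. EC50 is the concentration giving 50% protection, derived by curve fitting.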

[5] = Selectivity index, ratio of CC50 for human MT4 cells to EC50 for HIV-1 NL 4-3 infected in MT4 cells; assay type: toxicity, cell-based; settings: read-out: Ratio CC50/EC50

| SMILES | inhibition [1] | inhibition [2] | pEC50 [4] | inhibition [3] | selectivity ratio [5] |
| --- | --- | --- | --- | --- | --- |
| C=C[C@@]1(C)C=C2CC[C@H]3[C@@](C)(CC[C@@H](OC(C)=O)[C@]3(C)C(=O)O)[C@@H]2C[C@@H]1O | inactive | inactive | – | inactive | – |
| CC(=O)O[C@H]1C2=C(C[C@H]3OC(=O)C(C)=C13)[C@@]1(C)[C@H](CC2)C(C)(C)CC[C@@H]1O | – | – | 5.45 | – | 8.6 |
| C=C[C@@]1(C)C=C2CC[C@@H]3[C@@](C)(C=O)[C@H](OC(C)=O)CC[C@@]3(C)[C@@H]2C[C@@H]1O | inactive | inactive | – | inactive | – |
| C[C@@]12CCC(=O)[C@@](C)(CO)[C@H]1CC[C@@]13CC[C@@H](C[C@H]12)[C@](O)(CO)C3 | inactive | inactive | – | inactive | – |
| CC1=C2[C@H]3O[C@]34CC[C@@H]3C(C)(C)CC[C@H](O)[C@@]3(C)[C@@H]4C[C@H]2OC1=O | – | – | 5.13 | – | 10.3 |
| C=C[C@@]1(C)C=C2CC[C@@H]3C(C)(C)[C@H](OC(C)=O)CC[C@@]3(C)[C@@H]2C[C@@H]1O | inactive | inactive | – | inactive | – |

The next lines start with results.

| inhibition [1] | inhibition [2] | pEC50 [4] | SMILES | inhibition [3] | selectivity ratio [5] |
| --- | --- | --- | --- | --- | --- |
| inactive | inactive | – | C=C1C[C@@]23CC[C@@H]4C(C)(C)C(=O)CC[C@@]4(C)[C@@H]2C[C@@H]1[C@@H](O)[C@H]3O | inactive | – |
| inactive | inactive | – | CC1(C)C(=O)CC[C@]2(C)[C@@H]1CC[C@@]13CC[C@@H](C[C@H]12)C(=O)C3 | inactive | – |
| inactive | inactive | – | C=C1C[C@@]23CC[C@@H]4C(C)(C)C(=O)CC[C@@]4(C)[C@@H]2C[C@@H]1C[C@H]3O | inactive | – |

Source: ChEMBL document CHEMBL3352335, “Eurifoloids A-R, structurally diverse diterpenoids from Euphorbia neriifolia” (J Nat Prod, 2014)
